From ChEMBL document CHEMBL3758075, “Synthesis and pharmacological evaluation of nucleoside prodrugs designed to target siderophore biosynthesis in Mycobacterium tuberculosis” (Bioorg Med Chem, 2016)

Columns and labels:
[1] = Drug level in pH 7.4 HEPES buffer treated with 100 uM 9-[3-O-(Acetyl)-2,5-dideoxy-2-fluoro-5-{N-(N-2-hydroxybenzoyl)sulfamoyl}amino-b-D-ribofuranosyl]adenine triethylammonium salt for 2 hrs by HPLC analysis; format: physicochemical; details: pH 7.4, 2 h
Procedure, shortened: (§1)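 Compound 100 µM (2% DMSO final) incubated in triplicate at 37 °C in simulated gastric fluid pH 1.2 or 100 mM HEPES pH 7.4. Samples taken at 0 and 120 min, placed on ice and analysed by RP-HPLC for prodrug and released parent; percentage of prodrug remaining at 120 min calculated.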

[2] = Aqueous stability in pH 1.2 simulated gastric fluid assessed as compound remaining after 2 hrs by HPLC method; format: physicochemical; details: simulated gi fluid, pH 1.2, 2 h; procedure, shortened: as §1
[3] = Retention time of compound by RP-HPLC method; format: physicochemical
Procedure, shortened: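 Reversed-phase C18 column (5 µm, 4.6 × 250 mm). Mobile phase 20 mM triethylammonium bicarbonate pH 7.5 / acetonitrile. Gradient 5–70% acetonitrile over 10 min, then 90% to 16 min, then 3 min re-equilibration at 5%.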

[4] = Aqueous stability in pH 7.4 HEPES buffer assessed as compound remaining after 2 hrs by HPLC method; format: physicochemical; details: pH 7.4, 2 h; procedure, shortened: as §1
[5] = Aqueous stability in pH 7.4 HEPES buffer assessed as prodrug remaining at 100 uM after 2 hrs by HPLC method; format: physicochemical; details: pH 7.4, 2 h; procedure, shortened: as §1
Plasma [6] = experiment: Stability in Sprague-Dawley rat plasma assessed as residual compound after 6 hrs by HPLC method; format: ADME, cell-free
Procedure, shortened: (§2)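 Pooled female plasma (CD-1 mouse, Sprague-Dawley rat, human) preincubated 5 min at 37 °C, then spiked from a 10 mM DMSO stock; triplicate. Samples at 0–360 min quenched with equal volume 10% TCA, centrifuged, supernatant run on HPLC. Half-life or percentage remaining at 6 h derived.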

Plasma [7] = experiment: Half life in CD-1 mouse plasma assessed as N-(N-(((2R,3R,4R,5R)-5-(6-amino-9H-purin-9-yl)-4-fluoro-3-hydroxytetrahydrofuran-2-yl)methyl)sulfamoyl)-2-hydroxybenzamide by HPLC method; format: ADME, cell-free; procedure, shortened: as §2
[8] = Aqueous stability in pH 1.2 simulated gastric fluid assessed as prodrug remaining at 100 uM after 2 hrs by HPLC method; format: physicochemical; details: simulated gi fluid, pH 1.2, 2 h; procedure, shortened: as §1
Plasma [9] = experiment: Stability in human plasma assessed as residual compound after 6 hrs by HPLC method; format: ADME, cell-free; procedure, shortened: as §2
[10] = Apparent permeability from basolateral to apical side in human Caco2 cells at 100 uM incubated for 2 hrs by HPLC method; format: ADME, cell-based; details: Caco-2
Procedure, shortened: (§3)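 Caco-2 cells (passage 50–70) grown 21 days on 0.4 µm transwell inserts; wells with TER >300 Ωcm2 used. Apical CAB pH 6.0, basolateral CAB pH 7.4, preincubated 60 min at 65 rpm. Test compound 100 µM in donor with lucifer yellow for tight-junction integrity. Acceptor levels of prodrug plus hydrolyzed parent measured by HPLC over time with cumulative sampling. Papp = flux/(area × C0); efflux ratio = BL-AP/AP-BL.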

[11] = Permeability from apical to basolateral side in human Caco2 cells assessed as prodrug remaining in apical side for 2 hrs by HPLC method; format: ADME, cell-based; details: caco-2, 2 h
Procedure, shortened: (§4)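 Bidirectional Caco-2 transwell run (21-day monolayers, TER >300 Ωcm2, apical pH 6.0 / basolateral pH 7.4 buffers, 100 µM donor). Intact prodrug left in the apical and basolateral compartments at 2 h quantified by reversed-phase HPLC, with hydrolysis to parent tracked.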

[12] = Permeability from basolateral to apical side in human Caco2 cells assessed as prodrug remaining in basolateral side for 2 hrs by HPLC method; format: ADME, cell-based; details: caco-2, 2 h; procedure, shortened: as §4
Plasma [13] = experiment: Stability in CD-1 mouse plasma assessed as residual compound after 6 hrs by HPLC method; format: ADME, cell-free; procedure, shortened: as §2
[14] = Permeability from basolateral to apical side in human Caco2 cells assessed as prodrug remaining in apical side for 2 hrs by HPLC method; format: ADME, cell-based; details: caco-2, 2 h; procedure, shortened: as §4
[15] = Efflux ratio of permeability from basolateral to apical side over apical to basolateral side in human Caco2 cells incubated for 2 hrs by HPLC method; format: ADME, cell-based; details: Caco-2; procedure, shortened: as §3
[16] = Permeability from apical to basolateral side in human Caco2 cells assessed as prodrug remaining in basolateral side for 2 hrs by HPLC method; format: ADME, cell-based; details: caco-2, 2 h; procedure, shortened: as §4
[17] = Apparent permeability from apical to basolateral side in human Caco2 cells at 100 uM incubated for 2 hrs by HPLC method; format: ADME, cell-based; details: Caco-2; procedure, shortened: as §3
Plasma [18] = experiment: Half life in Sprague-Dawley rat plasma assessed as N-(N-(((2R,3R,4R,5R)-5-(6-amino-9H-purin-9-yl)-4-fluoro-3-hydroxytetrahydrofuran-2-yl)methyl)sulfamoyl)-2-hydroxybenzamide by HPLC method; format: ADME, cell-free; procedure, shortened: as §2

SMILES | Drug metabolism [1] | Stability [2] | Retention_time [3] | Stability [4] | Stability [5] | Stability (Plasma [6]) | t1/2 (Plasma [7]) | Stability [8] | Stability (Plasma [9]) | Papp B→A at 2 h, 100 µM [10] | permeability [11] | permeability [12] | Stability (Plasma [13]) | permeability [14] | efflux ratio at 2 h [15] | permeability [16] | Papp A→B at 2 h, 100 µM [17] | t1/2 (Plasma [18])
Nc1ncnc2c1ncn2[C@@H]1O[C@H](CNS(=O)(=O)NC(=O)c2ccccc2O)[C@@H](O)[C@H]1F | metabolite_detected | 100% | 8.9 min | 100% | – | – | – | – | – | – | – | – | – | – | – | – | – | –
Nc1ncnc2c1ncn2[C@@H]1O[C@H](COS(=O)(=O)NC(=O)c2ccccc2O)[C@@H](O)[C@H]1O | – | – | 7.8 min | – | – | – | – | – | – | – | – | – | – | – | – | – | – | –
CCCCC(=O)O[C@H]1[C@@H](F)[C@H](n2cnc3c(N)ncnc32)O[C@@H]1CNS(=O)(=O)NC(=O)c1ccccc1O.CCN(CC)CC | – | – | 11.9 min | – | 100% | 53% | 1.6 h | 98% | 66% | – | – | – | – | – | – | – | – | –
CCCCCCCCCCCC(=O)O[C@H]1[C@@H](F)[C@H](n2cnc3c(N)ncnc32)O[C@@H]1CNS(=O)(=O)NC(=O)c1ccccc1O.CCN(CC)CC | – | – | 9.9 min | – | 100% | 95% | 1.6 h | 76% | 98% | – | – | – | – | – | – | – | – | –
CCC(CC)C(=O)O[C@H]1[C@@H](F)[C@H](n2cnc3c(N)ncnc32)O[C@@H]1CNS(=O)(=O)NC(=O)c1ccccc1O.CCN(CC)CC | – | – | – | – | 100% | 93% | – | 100% | 94% | 3.8 ×10⁻⁶ cm/s | 97% | 99% | 83% | 78% | 7.6 | 90% | 0.5 ×10⁻⁶ cm/s | –
CCC(=O)O[C@H]1[C@@H](F)[C@H](n2cnc3c(N)ncnc32)O[C@@H]1CNS(=O)(=O)NC(=O)c1ccccc1O.CCN(CC)CC | – | – | 10 min | – | 100% | 58% | 3.3 h | 97% | 70% | – | – | – | – | – | – | – | – | –
CC(C)C(=O)O[C@H]1[C@@H](F)[C@H](n2cnc3c(N)ncnc32)O[C@@H]1CNS(=O)(=O)NC(=O)c1ccccc1O.CCN(CC)CC | – | – | 10.7 min | – | 100% | 72% | 3.7 h | 98% | – | 3.4 ×10⁻⁶ cm/s | 88% | 95% | – | 53% | 8.5 | 73% | 0.4 ×10⁻⁶ cm/s | –
CCCCCCCC(=O)O[C@H]1[C@@H](F)[C@H](n2cnc3c(N)ncnc32)O[C@@H]1CNS(=O)(=O)NC(=O)c1ccccc1O.CCN(CC)CC | – | – | 13.7 min | – | 98% | 86% | 0.7 h | 93% | – | 6.9 ×10⁻⁶ cm/s | 29% | 90% | – | 1% | 1.8 | 3% | 3.9 ×10⁻⁶ cm/s | –
CC(=O)O[C@H]1[C@@H](F)[C@H](n2cnc3c(N)ncnc32)O[C@@H]1CNS(=O)(=O)NC(=O)c1ccccc1O.CCN(CC)CC | – | – | 9.5 min | – | 92% | – | 4.6 h | 97% | 61% | 1.6 ×10⁻⁶ cm/s | 93% | 86% | – | 88% | 1.5 | 81% | 1.1 ×10⁻⁶ cm/s | 5.7 h
CCCC(=O)O[C@H]1[C@@H](F)[C@H](n2cnc3c(N)ncnc32)O[C@@H]1CNS(=O)(=O)NC(=O)c1ccccc1O.CCN(CC)CC | – | – | 10.4 min | – | 100% | 61% | 2.2 h | 97% | 64% | 3.5 ×10⁻⁶ cm/s | 74% | 93% | – | 15% | 7 | 63% | 0.5 ×10⁻⁶ cm/s | –
